# Data reported in paper PMC8992012 (Bioorganic & medicinal chemistry, 2021).
# Test system: NF-κB
# Experiment: NF-κB activation using THP1-Blue NF-κB cells
# Type: cell-based, human
# Conditions: Homo sapiens, 20 h, read-out: NF-κB SEAP Compound alone % Activation
# Procedure, shortened: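 THP1-Blue NF-κB cells carry a stably integrated NF-κB-inducible SEAP. They were plated at 10^5 cells/well in RPMI with 10% FBS, penicillin, streptomycin and Normocin, then treated for 20 h with 5 μM test compound (0.5% DMSO final), alone or with LPS at 10 ng/mL. Supernatant SEAP was read colorimetrically at 630 nm. Signals were two-point normalized: baseline (vehicle or LPS) 100%, reference hit 200%.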
row,SMILES,activation at 5 µM [%]
1,"Cc1ccccc1-c1csc(NC(=O)c2ccc(S(=O)(=O)N3CCCCC3)cc2)n1 [Compound 12b, 4-(piperidin-1-ylsulfonyl)-N-(4-(o-tolyl)thiazol-2-yl)benzamide]",100
2,"Cc1cccc(-c2csc(NC(=O)c3ccc(S(=O)(=O)N4CCCCC4)cc3)n2)c1 [Compound 12c, 4-(piperidin-1-ylsulfonyl)-N-(4-(m-tolyl)thiazol-2-yl)benzamide]",100
3,"Cc1csc(NC(=O)c2ccc(S(=O)(=O)N3CCCCC3)cc2)n1 [Compound 12g, N-(4-methylthiazol-2-yl)-4-(piperidin-1-ylsulfonyl)benzamide]",100
4,"CCc1csc(NC(=O)c2ccc(S(=O)(=O)N3CCCCC3)cc2)n1 [Compound 12h, N-(4-ethylthiazol-2-yl)-4-(piperidin-1-ylsulfonyl)benzamide]",100
5,"CCCc1csc(NC(=O)c2ccc(S(=O)(=O)N3CCCCC3)cc2)n1 [Compound 12i, 4-(piperidin-1-ylsulfonyl)-N-(4-propylthiazol-2-yl)benzamide]",100

# Same assay, conditions: compound alone, 5 μM, 20h
row,SMILES,"NF-κB activity (in words, SAR text to Table 1)"
1,"Cc1ccccc1-c1csc(NC(=O)c2ccc(S(=O)(=O)N3CCCCC3)cc2)n1 [Compound 12b, 4-(piperidin-1-ylsulfonyl)-N-(4-(o-tolyl)thiazol-2-yl)benzamide]",inactive
2,"Cc1cccc(-c2csc(NC(=O)c3ccc(S(=O)(=O)N4CCCCC4)cc3)n2)c1 [Compound 12c, 4-(piperidin-1-ylsulfonyl)-N-(4-(m-tolyl)thiazol-2-yl)benzamide]",inactive
3,"Cc1ccc(Br)cc1-c1csc(NC(=O)c2ccc(S(=O)(=O)N3CCCCC3)cc2)n1 [Compound 12e, N-(4-(5-bromo-2-methylphenyl)thiazol-2-yl)-4-(piperidin-1-ylsulfonyl)benzamide]",active
4,"Cc1ccc(C)c(Cc2csc(NC(=O)c3ccc(S(=O)(=O)N4CCCCC4)cc3)n2)c1 [Compound 12f, N-(4-(2,5-dimethylbenzyl)thiazol-2-yl)-4-(piperidin-1-ylsulfonyl)benzamide]",inactive
5,"Cc1csc(NC(=O)c2ccc(S(=O)(=O)N3CCCCC3)cc2)n1 [Compound 12g, N-(4-methylthiazol-2-yl)-4-(piperidin-1-ylsulfonyl)benzamide]",None of these molecules had any NF-κB activity
6,"CCc1csc(NC(=O)c2ccc(S(=O)(=O)N3CCCCC3)cc2)n1 [Compound 12h, N-(4-ethylthiazol-2-yl)-4-(piperidin-1-ylsulfonyl)benzamide]",None of these molecules had any NF-κB activity
7,"CCCc1csc(NC(=O)c2ccc(S(=O)(=O)N3CCCCC3)cc2)n1 [Compound 12i, 4-(piperidin-1-ylsulfonyl)-N-(4-propylthiazol-2-yl)benzamide]",None of these molecules had any NF-κB activity
8,"CC(C)(C)Cc1csc(NC(=O)c2ccc(S(=O)(=O)N3CCCCC3)cc2)n1 [Compound 12j, N-(4-neopentylthiazol-2-yl)-4-(piperidin-1-ylsulfonyl)benzamide]",None of these molecules had any NF-κB activity
9,"CC(C)(C)c1csc(NC(=O)c2ccc(S(=O)(=O)N3CCCCC3)cc2)n1 [Compound 12k, N-(4-(tert-butyl)thiazol-2-yl)-4-(piperidin-1-ylsulfonyl)benzamide]",None of these molecules had any NF-κB activity
10,"Cc1cccc(-c2csc(NC(=O)c3ccc(S(=O)(=O)N4CCCCC4)cc3)n2)c1C [Compound 12l, N-(4-(2,3-dimethylphenyl)thiazol-2-yl)-4-(piperidin-1-ylsulfonyl)benzamide]",retained activity
11,"Cc1cc(C)cc(-c2csc(NC(=O)c3ccc(S(=O)(=O)N4CCCCC4)cc3)n2)c1 [Compound 12o, N-(4-(3,5-dimethylphenyl)thiazol-2-yl)-4-(piperidin-1-ylsulfonyl)benzamide]",inactive
12,"Cc1cccc(C)c1-c1csc(NC(=O)c2ccc(S(=O)(=O)N3CCCCC3)cc2)n1 [Compound 12p, N-(4-(2,6-dimethylphenyl)thiazol-2-yl)-4-(piperidin-1-ylsulfonyl)benzamide]",retained activity
13,"O=C(Nc1nc(-c2cccc3ccccc23)cs1)c1ccc(S(=O)(=O)N2CCCCC2)cc1 [Compound 12q, N-(4-(naphthalen-1-yl)thiazol-2-yl)-4-(piperidin-1-ylsulfonyl)benzamide]",equally potent
14,"Cc1ccc2c(c1)-c1nc(NC(=O)c3ccc(S(=O)(=O)N4CCCCC4)cc3)sc1C2 [Compound 12r, N-(5-methyl-8H-indeno[1,2-d]thiazol-2-yl)-4-(piperidin-1-ylsulfonyl)benzamide]",weakly active
15,"Cc1ccc2c(c1)-c1nc(NC(=O)c3ccc(S(=O)(=O)N4CCCCC4)cc3)sc1CC2 [Compound 12s, N-(8-methyl-4,5-dihydronaphtho[1,2-d]thiazol-2-yl)-4-(piperidin-1-ylsulfonyl)benzamide]",weakly active
16,"C#Cc1ccc(C)c(-c2csc(NC(=O)c3ccc(S(=O)(=O)N4CCCCC4)cc3)n2)c1 [Compound 12t, N-(4-(5-ethynyl-2-methylphenyl)thiazol-2-yl)-4-(piperidin-1-ylsulfonyl)benzamide]",inactive
17,"CCc1ccc(C)c(-c2csc(NC(=O)c3ccc(S(=O)(=O)N4CCCCC4)cc3)n2)c1 [Compound 12u, N-(4-(5-ethyl-2-methylphenyl)thiazol-2-yl)-4-(piperidin-1-ylsulfonyl)benzamide]",regained the NF-κB activity

row,SMILES,"NF-κB activity (in words, SAR text to Table 1)"
1,"Cc1ccc(C)c(-c2c[nH]c(NC(=O)c3ccc(S(=O)(=O)N4CCCCC4)cc3)n2)c1 [Compound 18a, N-(4-(2,5-dimethylphenyl)-1H-imidazol-2-yl)-4-(piperidin-1-ylsulfonyl)benzamide]",none of these molecules that replaced the thiazole functionality was active
2,"Cc1ccc(C)c(-c2cccc(NC(=O)c3ccc(S(=O)(=O)N4CCCCC4)cc3)n2)c1 [Compound 18b, N-(6-(2,5-dimethylphenyl)pyridin-2-yl)-4-(piperidin-1-ylsulfonyl)benzamide]",none of these molecules that replaced the thiazole functionality was active
3,"Cc1ccc(C)c(-c2ccc(NC(=O)c3ccc(S(=O)(=O)N4CCCCC4)cc3)nc2)c1 [Compound 18c, N-(5-(2,5-dimethylphenyl)pyridin-2-yl)-4-(piperidin-1-ylsulfonyl)benzamide]",none of these molecules that replaced the thiazole functionality was active
4,"Cc1ccc(C)c(-c2ccc(NC(=O)c3ccc(S(=O)(=O)N4CCCCC4)cc3)cn2)c1 [Compound 18d, N-(6-(2,5-dimethylphenyl)pyridin-3-yl)-4-(piperidin-1-ylsulfonyl)benzamide]",none of these molecules that replaced the thiazole functionality was active
5,"Cc1ccc(C)c(-c2cnc(NC(=O)c3ccc(S(=O)(=O)N4CCCCC4)cc3)s2)c1 [Compound 18e, N-(5-(2,5-dimethylphenyl)thiazol-2-yl)-4-(piperidin-1-ylsulfonyl)benzamide]",none of these molecules that replaced the thiazole functionality was active
6,"Cc1ccc(C)c(-c2nnc(NC(=O)c3ccc(S(=O)(=O)N4CCCCC4)cc3)s2)c1 [Compound 18f, N-(5-(2,5-dimethylphenyl)-1,3,4-thiadiazol-2-yl)-4-(piperidin-1-ylsulfonyl)benzamide]",none of these molecules that replaced the thiazole functionality was active
7,"CCN(CC)c1sc(NC(=O)c2ccc(S(=O)(=O)N3CCCCC3)cc2)nc1-c1cc(C)ccc1C [Compound 18g, N-(5-(diethylamino)-4-(2,5-dimethylphenyl)thiazol-2-yl)-4-(piperidin-1-ylsulfonyl)benzamide]",completely inactive
8,"Cc1ccc(C)c(-c2nc(NC(=O)c3ccc(S(=O)(=O)N4CCCCC4)cc3)sc2N2CCCCC2)c1 [Compound 18h, N-(4-(2,5-dimethylphenyl)-5-(piperidin-1-yl)thiazol-2-yl)-4-(piperidin-1-ylsulfonyl)benzamide]",completely inactive
9,"Cc1ccc(C)c(-c2nc(NC(=O)c3ccc(S(=O)(=O)N4CCCCC4)cc3)sc2-c2ccccc2)c1 [Compound 18i, N-(4-(2,5-dimethylphenyl)-5-phenylthiazol-2-yl)-4-(piperidin-1-ylsulfonyl)benzamide]",completely inactive
10,"Cc1ccc(C)c(-c2nc(NC(=O)c3ccc(S(=O)(=O)N4CCCCC4)cc3)sc2-c2ccco2)c1 [Compound 18j, N-(4-(2,5-dimethylphenyl)-5-(furan-2-yl)thiazol-2-yl)-4-(piperidin-1-ylsulfonyl)benzamide]",completely inactive
11,"CCSc1sc(NC(=O)c2ccc(S(=O)(=O)N3CCCCC3)cc2)nc1-c1cc(C)ccc1C [Compound 18k, N-(4-(2,5-dimethylphenyl)-5-(ethylthio)thiazol-2-yl)-4-(piperidin-1-ylsulfonyl)benzamide]",completely inactive
12,"CCOc1sc(NC(=O)c2ccc(S(=O)(=O)N3CCCCC3)cc2)nc1-c1cc(C)ccc1C [Compound 18l, N-(4-(2,5-dimethylphenyl)-5-ethoxythiazol-2-yl)-4-(piperidin-1-ylsulfonyl)benzamide]",partial activity
13,"C#Cc1sc(NC(=O)c2ccc(S(=O)(=O)N3CCCCC3)cc2)nc1-c1cc(C)ccc1C [Compound 18o, N-(4-(2,5-dimethylphenyl)-5-ethynylthiazol-2-yl)-4-(piperidin-1-ylsulfonyl)benzamide]",weak activity
14,"CCC#Cc1sc(NC(=O)c2ccc(S(=O)(=O)N3CCCCC3)cc2)nc1-c1cc(C)ccc1C [Compound 18p, N-(5-(but-1-yn-1-yl)-4-(2,5-dimethylphenyl)thiazol-2-yl)-4-(piperidin-1-ylsulfonyl)benzamide]",very potent
15,"Cc1ccc(C)c(-c2csc(NCc3ccc(S(=O)(=O)N4CCCCC4)cc3)n2)c1 [Compound 34a, 4-(2,5-dimethylphenyl)-N-(4-(piperidin-1-ylsulfonyl)benzyl)thiazol-2-amine]",inactive
16,"Cc1ccc(C)c(-c2csc(N(C)C(=O)c3ccc(S(=O)(=O)N4CCCCC4)cc3)n2)c1 [Compound 34c, N-(4-(2,5-dimethylphenyl)thiazol-2-yl)-N-methyl-4-(piperidin-1-ylsulfonyl)benzamide]",inactive
